Assay results as given in publication PMC3517974 (ChemMedChem, 2009).

Columns and labels:
[1] = type: in vitro ADME, rat; details: for log kplasma: hydrolysis constant in rat plasma
[2] = In vitro stability in rat liver S9 fraction with NADPH-regenerating system; type: in vitro ADME; details: for log kS9: hydrolysis constant in rat liver S9 fraction
In short: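 S9 came from male Wistar rat liver (250–300 g), perfused with ice-cold 0.15 M KCl, homogenized 20% w/v in 0.01 M PBS pH 7.4, and spun at 9,000g. It was preincubated 5 min at 37 °C with NADPH-regenerating system (2 mM NADP+, 10 mM G6P, 0.4 U/mL G6PDH, 5 mM MgCl2), 2 mg/mL protein. Test compound was added at 1 µM (1% DMSO). Aliquots were acetonitrile-quenched and analyzed by RP-HPLC; t1/2 from pseudo-first-order constants, mean±SD of three.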

| Structure (SMILES) | t1/2,inhib in rat plasma ([1]; coincubation with esterase inhibitor paraoxon 1 mM) [h] | log kplasma [1] | log kS9 [2] | half-life at 1 μM ([2]; male, Wistar, rat, liver S9 fraction, pH 7.4, half-life in rat liver S9 fraction, in vitro oxidative metabolism) [h] | stability in rat liver S9 relative to regio isomer 1 [2] [fold] |
| --- | --- | --- | --- | --- | --- |
| O=C(NC1CCCCC1)Oc1cccc(-c2ccccc2)c1 [Compound 1] | 2.38 | −1.79 | −0.94 | – | – |
| CCCCNC(=O)Oc1ccc(OCc2ccccc2)cc1 [Compound 8, n-Butylcarbamic acid 4-benzyloxyphenyl ester] | – | −2.68 | −1.00 | – | – |
| NC(=O)c1cccc(-c2cccc(OC(=O)NC3CCCCC3)c2)c1 [Compound 9, cyclohexylcarbamic acid 3′-carbamoylbiphenyl-3-yl ester] | – | −1.68 | −1.93 | ~1 | – |
| O=C(NC1CCCCC1)Oc1ccc(-c2ccccc2)cc1 [Compound 12, Cyclohexylcarbamic acid biphenyl-4-yl ester] | – | −1.50 | −1.44 | – | 3 |
| O=C(NC1CCCCC1)Oc1ccc2ccccc2c1 [Compound 13, Cyclohexylcarbamic acid naphthalen-2-yl ester] | – | −1.57 | −0.86 | – | – |
